Reference: ChEMBL document CHEMBL1133010, “Structure-function studies of polymyxin B nonapeptide: implications to sensitization of gram-negative bacteria” (J Med Chem, 2000)
pIC50: −log10 of the molar value.

Legend:
Type in all cases: functional
Escherichia coli [1] = experiment: Maximal displacement of dansyl-PMBN from Escherichia coli LPS
How it was run: (§1)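 Fluorescence displacement assay. E. coli LPS (3 µg/mL, ~2 × 10^-7 M) in 5 mM HEPES pH 7.2 was pre-equilibrated with dansyl-PMBN (0.55 µM). Peptide was added stepwise at 5-min intervals from 1 × 10^-5 to 1 × 10^-3 M stocks. Fluorescence read at excitation 340 nm and emission 485 nm after each addition. Percent inhibition was plotted against concentration to give maximal and 50% displacement. 2-3 repeats.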

Escherichia coli [2] = experiment: Inhibitory concentration required to displace dansyl-PMBN (0.55 uM) from maximal specific binding to Escherichia coli LPS; how it was run: as §1
Klebsiella pneumoniae = experiment: Relative sensitizing activity against Klebsiella pneumoniae was determined as a percent of pPMBN (50 ug/mL) as a control
How it was run: (§2)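 Clinical isolates at 1 × 10^5 CFU per well, in ISB with a 2-fold serial dilution (1000-0.5 µg/mL) of novobiocin. Peptide added at 50 µg/mL final. Incubated 20 h at 37 °C and read by visible growth. Sensitizing activity is the fold drop in novobiocin MIC with versus without peptide, expressed as percent of that given by 50 µg/mL pPMBN.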

Escherichia coli [3] = experiment: Relative sensitizing activity against Escherichia coli was determined as a percent of pPMBN (50 ug/mL) as a control; how it was run: as §2

Compound	Imax (Escherichia coli [1])	Activity (Klebsiella pneumoniae)	Activity (Escherichia coli [3])	also measured
CC(C)C[C@H]1NC(=O)[C@H](Cc2ccccc2)NC(=O)[C@@H](CCN=C(N)N)NC(=O)[C@H](NC(=O)[C@H](CCN=C(N)N)NC(=O)[C@@H](N)[C@@H](C)O)CCNC(=O)[C@H]([C@@H](C)O)NC(=O)[C@@H](CCN=C(N)N)NC(=O)[C@H](CCN=C(N)N)NC1=O	80%	–	–	–
CC(C)C[C@@H]1NC(=O)[C@@H](Cc2ccccc2)NC(=O)[C@H](CCN)NC(=O)[C@@H](NC(=O)[C@H](CCN)NC(=O)[C@@H](N)[C@@H](C)O)CCNC(=O)[C@H]([C@@H](C)O)NC(=O)[C@H](CCN)NC(=O)[C@H](CCN)NC1=O (stereo in doubt; form 1)	–	–	–	pIC50 (Escherichia coli [2]; Escherichia coli): 5.60
CC(C)C[C@H]1NC(=O)[C@@H](Cc2ccccc2)NC(=O)[C@@H](CCN)NC(=O)[C@H](NC(=O)[C@H](CCN)NC(=O)[C@@H](N)[C@@H](C)O)CCNC(=O)[C@H]([C@@H](C)O)NC(=O)[C@@H](CCCCN)NC(=O)[C@H](CCCCN)NC1=O	62%	–	–	–
CC(C)C[C@@H]1NC(=O)[C@H](Cc2ccccc2)NC(=O)[C@H](CCN)NC(=O)[C@@H](NC(=O)[C@H](CCN)NC(=O)[C@@H](N)[C@@H](C)O)CCNC(=O)[C@H]([C@@H](C)O)NC(=O)[C@H](CCN)NC(=O)[C@H](CCN)NC1=O [listing 1 of 2 here]	–	–	–	pIC50 (Escherichia coli [2]; Escherichia coli): 5.10
CC(C)C[C@H]1NC(=O)[C@@H](Cc2ccccc2)NC(=O)[C@@H](CCN)NC(=O)[C@H](CCN)NC(=O)[C@@H](NC(=O)[C@@H](N)[C@@H](C)O)CCNC(=O)[C@H]([C@@H](C)O)NC(=O)[C@@H](CCN)NC(=O)[C@H](CCN)NC1=O	60%	–	–	–
CC(C)C[C@@H]1NC(=O)[C@@H](Cc2ccccc2)NC(=O)[C@H](CCCN)NC(=O)[C@@H](NC(=O)[C@H](CCCN)NC(=O)[C@@H](N)[C@@H](C)O)CCCNC(=O)[C@H]([C@@H](C)O)NC(=O)[C@H](CCCN)NC(=O)[C@H](CCCN)NC1=O	–	6%	2%	–
CC(C)C[C@H]1NC(=O)[C@@H](Cc2ccccc2)NC(=O)[C@@H](CCN)NC(=O)[C@H](NC(=O)[C@H](CCN)NC(=O)[C@@H](N)[C@@H](C)O)CCCCNC(=O)[C@H]([C@@H](C)O)NC(=O)[C@@H](CCN)NC(=O)[C@H](CCN)NC1=O	60%	–	–	–
CC(C)C[C@@H]1NC(=O)[C@@H](Cc2ccccc2)NC(=O)[C@H](CCCCN)NC(=O)[C@@H](NC(=O)[C@H](CCCCN)NC(=O)[C@@H](N)[C@@H](C)O)CCNC(=O)[C@H]([C@@H](C)O)NC(=O)[C@H](CCN)NC(=O)[C@H](CCN)NC1=O	–	13%	9%	–
CC(C)C[C@@H]1NC(=O)[C@@H](Cc2ccccc2)NC(=O)[C@H](CCN)NC(=O)[C@@H](NC(=O)[C@H](CCN)NC(=O)[C@@H](N)[C@@H](C)O)CCNC(=O)[C@H]([C@@H](C)O)NC(=O)[C@H](CCCCN)NC(=O)[C@H](CCCCN)NC1=O [listing 1 of 2 here]	–	–	–	pIC50 (Escherichia coli [2]; Escherichia coli): 4.92
CC(C)C[C@@H]1NC(=O)[C@@H](Cc2ccccc2)NC(=O)[C@H](CCN)NC(=O)[C@H](CCN)NC(=O)[C@@H](NC(=O)[C@@H](N)[C@@H](C)O)CCNC(=O)[C@H]([C@@H](C)O)NC(=O)[C@H](CCN)NC(=O)[C@H](CCN)NC1=O [listing 1 of 2 here]	–	5%	7%	–
CC(C)C[C@@H]1NC(=O)[C@@H](Cc2ccccc2)NC(=O)[C@H](CCN)NC(=O)[C@H](CCN)NC(=O)[C@@H](NC(=O)[C@@H](N)[C@@H](C)O)CCNC(=O)[C@H]([C@@H](C)O)NC(=O)[C@H](CCN)NC(=O)[C@H](CCN)NC1=O [listing 2 of 2 here]	–	–	–	pIC50 (Escherichia coli [2]; Escherichia coli): 5.10
CC(C)C[C@@H]1NC(=O)[C@@H](Cc2ccccc2)NC(=O)[C@H](CCN=C(N)N)NC(=O)[C@@H](NC(=O)[C@H](CCN=C(N)N)NC(=O)[C@@H](N)[C@@H](C)O)CCNC(=O)[C@H]([C@@H](C)O)NC(=O)[C@H](CCN=C(N)N)NC(=O)[C@H](CCN=C(N)N)NC1=O	–	25%	25%	–
CC(C)C[C@@H]1NC(=O)[C@@H](Cc2ccccc2)NC(=O)[C@H](CCCCN)NC(=O)[C@@H](NC(=O)[C@H](CCCCN)NC(=O)[C@@H](N)[C@@H](C)O)CCNC(=O)[C@H]([C@@H](C)O)NC(=O)[C@H](CCCCN)NC(=O)[C@H](CCCCN)NC1=O [listing 1 of 2 here]	–	3%	5%	–
CC(C)C[C@@H]1NC(=O)[C@@H](Cc2ccccc2)NC(=O)[C@H](CCN)NC(=O)[C@@H](NC(=O)[C@H](CCN)NC(=O)[C@@H](N)[C@@H](C)O)CCCCNC(=O)[C@H]([C@@H](C)O)NC(=O)[C@H](CCN)NC(=O)[C@H](CCN)NC1=O [listing 1 of 2 here]	–	–	–	pIC50 (Escherichia coli [2]; Escherichia coli): 5.10
CC(C)C[C@@H]1NC(=O)[C@@H](Cc2ccccc2)NC(=O)[C@H](CCCCN)NC(=O)[C@@H](NC(=O)[C@H](CCCCN)NC(=O)[C@@H](N)[C@@H](C)O)CCCCNC(=O)[C@H]([C@@H](C)O)NC(=O)[C@H](CCCCN)NC(=O)[C@H](CCCCN)NC1=O	–	3%	4%	–
CC(C)C[C@@H]1NC(=O)[C@@H](Cc2ccccc2)NC(=O)[C@H](CCN)NC(=O)[C@@H](NC(=O)[C@H](CCN)NC(=O)[C@@H](N)[C@@H](C)O)CCCCNC(=O)[C@H]([C@@H](C)O)NC(=O)[C@H](CCN)NC(=O)[C@H](CCN)NC1=O [listing 2 of 2 here]	–	18%	17%	–
CC(C)C[C@@H]1NC(=O)[C@@H](Cc2ccccc2)NC(=O)[C@H](CCCCN)NC(=O)[C@@H](NC(=O)[C@H](CCCCN)NC(=O)[C@@H](N)[C@@H](C)O)CCNC(=O)[C@H]([C@@H](C)O)NC(=O)[C@H](CCCCN)NC(=O)[C@H](CCCCN)NC1=O [listing 2 of 2 here]	–	–	–	pIC50 (Escherichia coli [2]; Escherichia coli): 4.52

Compound	Imax (Escherichia coli [1])	Activity (Klebsiella pneumoniae)	Activity (Escherichia coli [3])	also measured
CC(C)C[C@H]1NC(=O)[C@@H](Cc2ccccc2)NC(=O)[C@@H](CCCN)NC(=O)[C@H](NC(=O)[C@H](CCCN)NC(=O)[C@@H](N)[C@@H](C)O)CCCNC(=O)[C@H]([C@@H](C)O)NC(=O)[C@@H](CCCN)NC(=O)[C@H](CCCN)NC1=O	62%	–	–	–
CC(C)C[C@H]1NC(=O)[C@@H](Cc2ccccc2)NC(=O)[C@@H](NC(=O)[C@H](CCN)NC(=O)[C@H](CCN)NC(=O)[C@@H](N)[C@@H](C)O)CCNC(=O)[C@H]([C@@H](C)O)NC(=O)[C@@H](CCN)NC(=O)[C@H](CCN)NC1=O	45%	–	–	–
POLYMYXIN B [listing 1 of 2 here]	–	–	–	pIC50 (Escherichia coli [2]): 6.30
CC(C)C[C@H]1NC(=O)[C@@H](Cc2ccccc2)NC(=O)[C@@H](CCCCN)NC(=O)[C@H](NC(=O)[C@H](CCCCN)NC(=O)[C@@H](N)[C@@H](C)O)CCNC(=O)[C@H]([C@@H](C)O)NC(=O)[C@@H](CCN)NC(=O)[C@H](CCN)NC1=O	64%	–	–	–
CC(C)C[C@H]1NC(=O)[C@@H](Cc2ccccc2)NC(=O)[C@@H](CN)NC(=O)[C@H](NC(=O)[C@H](CN)NC(=O)[C@@H](N)[C@@H](C)O)CNC(=O)[C@H]([C@@H](C)O)NC(=O)[C@@H](CN)NC(=O)[C@H](CN)NC1=O	64%	–	–	–
CC(C)C[C@H]1NC(=O)[C@@H](Cc2ccccc2)NC(=O)[C@@H](CCN)NC(=O)[C@H](NC(=O)[C@H](CCN)NC(=O)[C@@H](N)[C@@H](C)O)CCNC(=O)[C@H]([C@@H](C)O)NC(=O)[C@@H](CCN)NC(=O)[C@H](CCN)NC1=O (stereo in doubt; form 1)	80%	–	–	–
CC(C)C[C@H]1NC(=O)[C@@H](Cc2ccccc2)NC(=O)[C@@H](CCCCN)NC(=O)[C@H](NC(=O)[C@H](CCCCN)NC(=O)[C@@H](N)[C@@H](C)O)CCCCNC(=O)[C@H]([C@@H](C)O)NC(=O)[C@@H](CCCCN)NC(=O)[C@H](CCCCN)NC1=O	60%	–	–	–
CC(C)C[C@@H]1NC(=O)[C@@H](Cc2ccccc2)NC(=O)[C@H](CN)NC(=O)[C@@H](NC(=O)[C@H](CN)NC(=O)[C@@H](N)[C@@H](C)O)CNC(=O)[C@H]([C@@H](C)O)NC(=O)[C@H](CN)NC(=O)[C@H](CN)NC1=O	–	5%	11%	–
POLYMYXIN B [listing 2 of 2 here]	100%	–	–	–
CC(C)C[C@@H]1NC(=O)[C@@H](Cc2ccccc2)NC(=O)[C@H](CCN)NC(=O)[C@@H](NC(=O)[C@H](CCN)NC(=O)[C@@H](N)[C@@H](C)O)CCNC(=O)[C@H]([C@@H](C)O)NC(=O)[C@H](CCN)NC(=O)[C@H](CCN)NC1=O (stereo in doubt; form 2)	–	93%	96%	–
CC(C)C[C@H]1NC(=O)[C@@H](Cc2ccccc2)NC(=O)[C@@H](CCCCN)NC(=O)[C@H](NC(=O)[C@H](CCCCN)NC(=O)[C@@H](N)[C@@H](C)O)CCNC(=O)[C@H]([C@@H](C)O)NC(=O)[C@@H](CCCCN)NC(=O)[C@H](CCCCN)NC1=O	45%	–	–	–
CC(C)C[C@@H]1NC(=O)[C@@H](Cc2ccccc2)NC(=O)[C@H](CCN)NC(=O)[C@@H](NC(=O)[C@H](CCN)NC(=O)[C@@H](N)[C@@H](C)O)CCNC(=O)[C@H]([C@@H](C)O)NC(=O)[C@H](CCCCN)NC(=O)[C@H](CCCCN)NC1=O [listing 2 of 2 here]	–	26%	40%	–
CC(C)C[C@H]1NC(=O)[C@@H](Cc2ccccc2)NC(=O)[C@@H](CCN)NC(=O)[C@H](NC(=O)[C@H](CCN)NC(=O)[C@@H](N)[C@@H](C)O)CCNC(=O)[C@H]([C@@H](C)O)NC(=O)[C@@H](CCN)NC(=O)[C@H](CCN)NC1=O (stereo in doubt; form 2)	80%	–	–	–
CC(C)C[C@H]1NC(=O)[C@H](Cc2ccccc2)NC(=O)[C@@H](CCN)NC(=O)[C@H](NC(=O)[C@H](CCN)NC(=O)[C@@H](N)[C@@H](C)O)CCNC(=O)[C@H]([C@@H](C)O)NC(=O)[C@@H](CCN)NC(=O)[C@H](CCN)NC1=O	64%	–	–	–
CC(C)C[C@@H]1NC(=O)[C@@H](Cc2ccccc2)NC(=O)[C@@H](NC(=O)[C@H](CCN)NC(=O)[C@H](CCN)NC(=O)[C@@H](N)[C@@H](C)O)CCNC(=O)[C@H]([C@@H](C)O)NC(=O)[C@H](CCN)NC(=O)[C@H](CCN)NC1=O	–	5%	4%	–
CC(C)C[C@@H]1NC(=O)[C@H](Cc2ccccc2)NC(=O)[C@H](CCN)NC(=O)[C@@H](NC(=O)[C@H](CCN)NC(=O)[C@@H](N)[C@@H](C)O)CCNC(=O)[C@H]([C@@H](C)O)NC(=O)[C@H](CCN)NC(=O)[C@H](CCN)NC1=O [listing 2 of 2 here]	–	9%	5%	–
